From PubChem BioAssay
The list is not random: actives were taken first. Their share in the collection is about 1.5%.
CAL PDZ FP-1: CAL PDZ peptide-binding inhibitors, primary screen, biochemical, fluorescence polarization, Cer-tagged CAL PDZ, HTS. purified CAL PDZ, TMR-peptide fluorescence polarization, 1 h. inhibition, % at 20 µM. hit rate 0.02% among 330,000;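 active means highest replicate inhibition of at least 40%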;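 further: plate controls were DMSO neutral control wells for no effect and unlabeled competitor peptide control wells for full effect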
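material = purified tagged CAL PDZ domain construct (CerCALP) | buffer or medium = sodium phosphate/NaCl buffer pH 7.4 with TCEP, IgG, Thesit | reagent = TMR-labelled reporter peptide T*-PRC34 bound in PDZ groove | incubation = 1 h room-temperature incubation prior to read | measured by = fluorescence polarization (mP) | evaluation = percent inhibition from loss of millipolarization | control set = unlabelled peptide and DMSO controls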
LANA-H2B inh: blockers of LANA interaction with H2A/H2B – biochemical, FP readout, HTS, primary screen; Protein LANA1 (Human herpesvirus 8 type P (isolate GK18)), Q9QR71; cell-free LANA-H2A/H2B peptide, fluorescence polarization; inhibition, % (no concentration beside the values); hit rate 0.6% among 320,000; AID 2629, 2010; in the data active means inhibition mostly above about 10%, no sharp cut-off; inactive means mostly below about 6.7%
CAL PDZ FP-2: untagged CAL PDZ binding inhibitors, primary screen, biochemical, fluorescence polarization, HTS | hit rate 0.92% among 300,000 | AID 602252, 2012 | purified CAL PDZ, TMR-peptide fluorescence polarization, 1 h | inhibition, % at 24.9 µM;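 active means mean inhibition of at least 30% with at least half of replicates also reaching 30%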;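 further: 0% = DMSO neutral control and 100% = excess unlabeled competitor peptide PRC23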
LANA DNA inh: inhibitors of KSHV C-LANA binding to DNA, primary screen, biochemical, fluorescence polarization, FAM-LBS DNA, MBP-C-LANA, single point. Kaposi's sarcoma herpesvirus LANA C-terminal domain (residues 932-1162) DNA binding. hit rate 0.078% among 340,000. inhibition, % at 9 µM;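 active means highest replicate inhibition at or above 60% at 9 µM, even if other replicates fall short; inactive means all replicates below 60% inhibition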;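 further: 0% = neutral control wells and 100% = 4 µM acridine orange control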
Keap1-Nrf2 PPI: Keap1-Nrf2 protein-protein interaction inhibitors, primary screen, biochemical, fluorescence polarization, single point | hit rate 0.15% among 340,000 | AID 504523, 2011 | inhibition, % at 9.4 µM | Keap1 Kelch-Nrf2 peptide fluorescence polarization, 1536-well | Kelch-like ECH-associated protein 1 (Homo sapiens), Q14145; in the data active means inhibition above about 12%;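 further: human Keap1 Kelch domain with fluorescein labeled Nrf2 9mer peptide probe; 0% = neutral control wells and 100% = peptide positive control; higher means more block of Keap1 binding to Nrf2 peptide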
Target sequence (Q14145 whole entry, looked up, the tested form may be a part): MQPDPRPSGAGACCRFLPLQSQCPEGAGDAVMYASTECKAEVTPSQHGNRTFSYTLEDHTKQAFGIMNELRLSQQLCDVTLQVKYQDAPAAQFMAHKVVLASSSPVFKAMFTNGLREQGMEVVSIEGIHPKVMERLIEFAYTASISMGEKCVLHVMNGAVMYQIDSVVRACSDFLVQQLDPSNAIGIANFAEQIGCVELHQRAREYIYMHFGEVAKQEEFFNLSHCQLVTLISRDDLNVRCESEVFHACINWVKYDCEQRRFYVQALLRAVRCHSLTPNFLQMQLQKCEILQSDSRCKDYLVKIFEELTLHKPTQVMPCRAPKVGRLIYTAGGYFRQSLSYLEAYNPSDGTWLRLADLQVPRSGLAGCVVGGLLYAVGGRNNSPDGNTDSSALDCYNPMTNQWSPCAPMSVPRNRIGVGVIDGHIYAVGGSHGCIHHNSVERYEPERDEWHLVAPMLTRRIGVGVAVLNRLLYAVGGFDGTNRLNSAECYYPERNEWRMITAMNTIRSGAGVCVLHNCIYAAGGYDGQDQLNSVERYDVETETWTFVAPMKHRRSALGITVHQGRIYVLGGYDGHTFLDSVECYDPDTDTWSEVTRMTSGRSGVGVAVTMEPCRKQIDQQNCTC
CaV13 ICDI inh: Primary screen for inhibitors of IQ motif and Ca2+-dependent inactivation inhibitor domain binding in CACNA1D, Förster resonance energy transfer in living cells, …. AID 743397. inhibition, % at 12.3 µM. hit rate 0.098% among 340,000. HEK cells, CFP/YFP FRET ICDI-IQ, plate reader, 10 min; percent FRET-ratio fall versus neutral wells;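 active means mean replicate inhibition of at least 30% and at least 1% of replicates passing that level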;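 further: 0% = median of the neutral control wells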
* = called active by the depositor; · = no result shown; + = active, no number; ! = not confirmed by another sample.

SMILES	CAL PDZ FP-1	LANA-H2B inh	CAL PDZ FP-2	LANA DNA inh	Keap1-Nrf2 PPI	CaV13 ICDI inh
COCCN(CCOC)C(=O)c1c[nH]c2ccc(S(=O)(=O)N(C)c3ccc(F)cc3)cc2c1=O	-2	80*	·	1	3	-3
Cc1cc(C(=O)O)ccc1-c1ccc(/C=C2\SC(=O)N(CC(=O)Nc3ccc4c(c3)OCO4)C2=O)o1	-5	7	-6	11	13*	·
COC(=O)c1cc(S(=O)(=O)NCCc2ccc(SC)cc2)c[nH]1	-1	-2	76*	1	-4	-2
Cc1c(C=O)c2ccccc2n1CC(=O)N1CCc2ccccc2C1	-1	0	-1	-1	-1	·
COc1ccc2oc(C(=O)Nc3nc(C)cs3)c(C)c2c1	-2	73*	·	0	3	-5
c1ccc(-c2cc(N3CCOCC3)nc(-c3ccccc3)n2)cc1	1	0	2	-1	-2	-5
O=C(/C=C/c1ccc([N+](=O)[O-])cc1)NNC(=O)C1CC1	0	5	74*	2	0	-3
O=C(O)Cc1sc(Nc2cccc3ccccc23)nc1-c1ccccc1	0	2	-3	0	-8	-2
O=C(N/N=C/c1ccoc1)c1cc(Br)ccc1O	-2	-7	0	-1	2	·
O=C(O)CSC(C(=O)Nc1ccc(Br)cc1)c1ccc(Cl)cc1 (centres undefined)	-1	5	135*	0	4	-6
CNS(=O)(=O)c1cccc(C(=O)OCC(=O)c2cc(C)n(-c3ccc4c(c3)OCO4)c2C)c1	-1	0	-2	-1	2	-7
COc1ccc(CCN2CN(S(=O)(=O)c3ccc(C)cc3)c3nc4ccccc4nc32)cc1OC	-1	-4	-4	-1	-1	-6
COC(=O)c1ccc(OCC(O)CN2CCc3cc(OC)c(OC)cc3C2c2ccccc2)cc1 (centres undefined)	0	0	76*	-2	-1	-5
FC(F)(F)c1ccccc1Cc1c(-c2ccco2)nc2c3ccccc3ccn12	·	·	·	·	·	-7
COc1ccc(CCN=C(N)NS(=O)(=O)c2ccc(F)cc2)cc1OC	1	26*	-6	0	-2	-7
CCn1c(SCC(=O)Nc2ccc(OC)c(OC)c2)nnc1-c1cccs1	-1	7	-2	-2	0	-3
COC(=O)[C@]12C[C@H](CC(=O)N3CCCCC3)C(=O)N(Cc3ccccc3)C1=C[C@H](C(C)(C)C)O[C@@H]2C	·	·	·	·	·	-10
COC(=O)c1sc(-c2ccc(Cl)cc2)cc1N	0	0	55*	2	3	-3
S=C(NCc1ccccc1)NCc1ccccc1	-3	-1	-1	1	1	-8
CC/C(=N\NC(=O)CCC(=O)NCc1ccccc1)c1ccc(O)cc1	-1	-9	-2	3	-3	7
NC(=O)C1CCN(C(=O)/C(=C/c2ccccc2)NC(=O)c2ccccc2)CC1	0	7	3	1	-1	17
COc1ccc(/C=C2\SC(=S)N(C(C)C(=O)NC3C=CS(=O)(=O)C3)C2=O)cc1 (centres undefined)	-2	-3	-4	1	-1	-6
CCN1C/C(=C/c2sccc2C)c2nc3ccccc3c(C(=O)O)c2C1	0	2	5	4	-4	-3
Cc1ccc(/C(=N\S(=O)(=O)c2ccc(Br)cc2)Nc2ccccc2C)cc1	-1	5	65*	0	3	-4
COC(=O)[C@]12C[C@H](CC(=O)NCC34CC5CC(CC(C5)C3)C4)C(=O)N(Cc3ccc4c(c3)OCO4)C1=C[C@H](C(C)(C)C)O[C@@H]2C	·	·	·	·	·	-12
SMILES	CAL PDZ FP-1	LANA-H2B inh	CAL PDZ FP-2	LANA DNA inh	Keap1-Nrf2 PPI	CaV13 ICDI inh
COc1ccc(NC(=O)N(C)C[C@H]2OCc3cn(nn3)CCCC(=O)N([C@H](C)CO)C[C@@H]2C)cc1	·	·	·	·	·	-6
COc1cccc(C2C3CN(C)CC=C3C(C#N)=C(N)C2(C#N)C#N)c1OC (centres undefined)	-2	5	-2	36	10	-5
Cn1c(C(=O)N2CCN(c3ccccn3)CC2)cc2ccccc21	-1	6	-4	-2	0	-20
CCOC(=O)c1cc(-c2ccc(OC)cc2OC)nn1-c1ccc(C(=O)O)cc1	0	3	0	0	-2	3
CCc1ccc(NC(=O)CSc2nnc(-c3ccco3)o2)cc1	-3	2	-3	0	-2	-7
C=C(C)CN(CC)C(=O)CSc1ccc(S(=O)(=O)N2CCN(C)CC2)cn1	-2	·	-4	-2	-6	-3
Cc1cc(NC(=O)CSc2nnc(-c3ccncc3)n2Cc2ccccc2)n(-c2ccccc2)n1	0	-1	6	2	-4	3
CCSc1nc2nccnc2c(=O)[nH]1	0	·	96*	1	-2	-6
Cc1ccc(S(=O)(=O)NCCN(CCNS(=O)(=O)c2ccc(C)cc2)S(C)(=O)=O)cc1	-1	-1	52*	1	2	-5
CC1=C(C(=O)N(C)C)CC(CC(=O)NCc2cccc3ccccc23)C(=O)N1CCCN1CCCC1=O (centres undefined)	·	·	·	·	·	-6
COc1cc(/C=N/NC(=O)C(NC(=O)c2ccccc2)c2n[nH]c(=O)c3ccccc23)ccc1OCC(N)=O (centres undefined)	-2	22*	-2	-1	2	-13
COC(=O)c1cc(S(=O)(=O)NCCN2CCN(c3ccccc3F)CC2)c[nH]1	-1	-9	47*	0	4	-3
COc1ccc(N2C(=O)c3n[nH]c(C)c3C2c2ccccc2)cc1 (centres undefined)	·	·	·	·	·	-3
Cc1cc2cc(CNC(=O)c3ccco3)ccc2n1C	0	-1	·	3	-6	56*
Cc1cc(-c2n[nH]c(=S)n2-c2ccccc2C)cs1	-1	3	62*	2	-2	-5
CCOC(=O)Nc1ccc(C(=O)/C=C/c2ccccc2)cc1	-1	-3	79*	-1	-4	-5
CCOCCc1nnc(NC(=O)C2CC(=O)N(CCc3ccc(F)cc3)C2)s1 (centres undefined)	-1	-5	59*	-2	-1	-4
C[C@]12CC[C@@H]3c4ccc(O)cc4[C@@H](O)C[C@H]3[C@@H]1CC[C@@H]2O	·	26*	·	·	·	·
COc1ccc(-n2nnc3c(SCC(=O)N4CCCc5ccccc54)ncnc32)cc1	15	2	60*	-1	2	1
Cc1cc(C)cc(NC(=O)CSc2nc(=O)n(CCN3CCOCC3)c3c2CCCC3)c1	-1	-2	52*	0	-2	-5
c1ccc(C(c2ccccc2)N2CCN(Cc3nc(-c4cnccn4)no3)CC2)cc1	-1	-5	-8	-1	3	-4
CCN(CC)Cc1cc(Nc2c3ccccc3nc3c4ccccc4n(C)c23)cc(CN(CC)CC)c1O	4	·	0	-9	-7	-6
